Values after ≈ are worked out from the molar mass of the structure shown. Each block holds one compound with its values, some of them ahead of it.
How the values were obtained:
[1] = system: C. parvum; test: Cryptosporidium rate-of-action assay in HCT-8 cells; type: cell-based, Cryptosporidium parvum; conditions: for parasite elimination in rate-of-action assay: nitazoxanide at EC90, highest tolerated concentration
How it was run: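 HCT-8 monolayers (>90% confluent) are infected with C. parvum sporozoites excysted with 10 mM HCl and then 2 mM taurocholate. […] Cells are fixed, stained with V. villosa lectin and Hoechst, and counted by epifluorescence. Counts are normalised to host nuclei and DMSO wells, then fitted to one-phase exponential decay. Four wells per condition.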

[2] = system: Cryptosporidium; conditions: cited from earlier work
[3] = system: HCT-8 cells; test: host cell cytotoxicity, CellTiter AQueous; type: cell-based, human
How it was run: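 HCT-8 cells are grown in RPMI 1640 with 10% heat-inactivated FBS and penicillin/streptomycin at 37 °C, 5% CO2, used at passages 9–39. Confluent (>95%) monolayers get varying compound concentrations for 48 h. MTS reduction is read at 490 nm, blanked against trypsinised wells, and expressed as % viability versus DMSO. TC50 is curve-fitted; the selectivity index is the […].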

[4] = system: C. parvum; test: NOD SCID gamma mouse model of cryptosporidiosis, fecal parasite shedding by qPCR; type: in vivo; conditions: NSG mice
How it was run: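 Male NSG mice aged 4–5 weeks are infected with C. parvum oocysts. Oral gavage starts 7 (or 14) days post-infection and runs 7 days. Dosing stock in DMSO is diluted into 1% HPMC (5% DMSO final, 100 μL per dose), with a paromomycin control. Fecal shedding per mg feces is measured by qPCR at treatment start, at treatment end and one week later. n = 4 mice per group, mean and SEM.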

[5] = kinetic aqueous solubility
[6] = system: C. hominis Tu502 strain; test: C. hominis growth in HCT-8 cells, same method; type: cell-based; conditions: Cryptosporidium hominis, HCT-8, read-out: C. hominis EC50
How it was run: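 TU502 oocysts, used within 1 month, excysted with 10 mM HCl (10 min, 37 °C) and then 2 mM sodium taurocholate in PBS (10 min, 16 °C). Material from 5500 oocysts/well was added to >95% confluent HCT-8 monolayers (passages 9–39, 37 °C, 5% CO2). Compound went in 3 h post-infection, with nitazoxanide as control. At 48 h, cells were fixed with paraformaldehyde and stained with fluorescein-Vicia villosa lectin plus Hoechst.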

[7] = NSG mouse weights and tolerability during efficacy testing; type: in vivo, Mus musculus (NOD SCID gamma mice); conditions: 50 mpk twice daily, 7 days
[8] = target: hERG potassium channel (Homo sapiens, UniProt Q12809); test: hERG [3H]-dofetilide competitive binding; conditions: probe [3H]-dofetilide
Sequence of hERG potassium channel (Q12809 whole entry): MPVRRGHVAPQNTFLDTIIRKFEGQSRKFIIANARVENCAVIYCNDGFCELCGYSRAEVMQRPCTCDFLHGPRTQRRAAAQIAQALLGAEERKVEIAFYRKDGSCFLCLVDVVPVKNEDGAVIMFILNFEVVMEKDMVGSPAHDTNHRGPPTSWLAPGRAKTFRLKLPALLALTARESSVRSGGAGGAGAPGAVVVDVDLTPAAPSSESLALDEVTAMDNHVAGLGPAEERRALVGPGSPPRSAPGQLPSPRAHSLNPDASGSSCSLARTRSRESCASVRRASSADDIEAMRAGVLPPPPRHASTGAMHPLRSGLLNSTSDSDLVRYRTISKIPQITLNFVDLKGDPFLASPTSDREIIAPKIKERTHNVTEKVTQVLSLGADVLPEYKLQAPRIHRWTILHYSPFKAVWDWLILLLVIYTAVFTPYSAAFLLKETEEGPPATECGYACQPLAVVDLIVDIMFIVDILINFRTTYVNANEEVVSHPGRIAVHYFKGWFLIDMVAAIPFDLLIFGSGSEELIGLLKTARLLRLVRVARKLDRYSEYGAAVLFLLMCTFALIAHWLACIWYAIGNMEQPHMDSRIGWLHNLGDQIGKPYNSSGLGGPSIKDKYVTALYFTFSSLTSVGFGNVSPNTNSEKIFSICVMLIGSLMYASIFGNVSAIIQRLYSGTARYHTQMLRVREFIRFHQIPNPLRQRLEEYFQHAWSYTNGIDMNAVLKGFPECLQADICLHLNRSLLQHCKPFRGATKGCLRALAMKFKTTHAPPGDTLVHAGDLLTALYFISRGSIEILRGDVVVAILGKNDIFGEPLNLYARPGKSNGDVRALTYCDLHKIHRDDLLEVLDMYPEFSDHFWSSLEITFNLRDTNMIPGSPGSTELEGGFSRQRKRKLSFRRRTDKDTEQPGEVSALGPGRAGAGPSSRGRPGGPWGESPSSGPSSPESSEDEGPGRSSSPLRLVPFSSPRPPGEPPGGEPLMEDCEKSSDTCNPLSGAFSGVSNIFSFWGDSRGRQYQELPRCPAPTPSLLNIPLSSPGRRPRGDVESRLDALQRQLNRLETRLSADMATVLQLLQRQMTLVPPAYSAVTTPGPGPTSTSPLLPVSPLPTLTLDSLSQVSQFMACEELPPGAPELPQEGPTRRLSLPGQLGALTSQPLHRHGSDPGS

[9] = system: 47 human targets; test: Eurofins SafetyScan47 panel, whole panel; conditions: dose-response up to 30 μM
[10] = system: C. parvum CpPDE1 Val900Ala; test: HCT-8 cell growth assay, CRISPR CpPDE1 Val900Ala mutant parasite; type: cell-based; conditions: Cryptosporidium parvum, HCT-8, read-out: EC50, CpPDE1 V900A, HCT-8 cell growth assay
[11] = system: human PDE-V; conditions: read-out: IC50 for human PDE-V; cited from earlier work

SMILES: CC(=O)Oc1ccccc1C(=O)Nc1ncc([N+](=O)[O-])s1 [nitazoxanide]
- parasite elimination in rate-of-action assay [1]: no nitazoxanide-dependent parasite elimination occurred
- parasite elimination in rate-of-action assay ([1]; listed as NTZ): No exponential decay curve could be fit
- effectiveness in AIDS patients [2]: equivalent to a placebo
- effectiveness in children [2]: ~ 56%

- solubility kinetic at 2 h ([5]; PBS, pH 7.4, aqueous buffer, kinetic from dmso stock): 21 µM (≈ 9.93 µg/mL)
SMILES: COc1ccc(CNc2nc(-c3ccc(C(=O)O)cc3)nc3c2c2ccccc2n3C)cc1Cl [PDEi4]
- selectivity index ([3]; HCT-8 TC50 vs C. parvum EC50): 100
- efficacy, 7-day dosing ([4]; 50 mpk twice daily oral): no significant effect

SMILES: CCc1nn(C)c2nc(-c3ccc(C(=O)O)cc3)nc(NCc3ccc(F)cc3)c12 [PDEi5, 4-(3-ethyl-4-((4-fluorobenzyl)amino)-1-methyl-1H-pyrazolo[3,4-d]pyrimidin-6-yl)benzoic acid]
- EC50 [6]: 4.7 µM
- time required for 99.9% parasite reduction ([1]; in the absence of host immune help): ~ 107 h
- toxicity to the HCT-8 cell line ([3]; 100 μM, highest concentration tested): non-toxic
- reduction of parasite shedding after 7 days of treatment ([4]; 50 mpk twice daily oral): ~ 99%
- relapse after treatment ([4]; after 7-day dosing): infection relapsed within a week of stopping treatment
- fall of mean mouse weight in the final days of treatment [7]: ~ 5%
- inhibition at 10 µM [8]: -14.7%
- SafetyScan47 EC50/IC50 for 45 of 47 targets [9]: > 30 µM
- solubility kinetic ([5]; aqueous solution, pH 7.4): 200 µM (≈ 81.1 µg/mL)

SMILES: CCCc1nn(C)c2c(=O)[nH]c(-c3cc(S(=O)(=O)N4CCN(C)CC4)ccc3OCC)nc12 [sildenafil]
- EC50 [10]: 14 µM
- IC50 [11]: 0.0035 µM

Source: publication PMC11436873 (Nature Communications, 2024)
